STEP inh: STEP phosphatase inhibitors, primary screen, biochemical, fluorescence intensity, uHTS. Tyrosine-protein phosphatase non-receptor type 5 (Homo sapiens), P54829. recombinant STEP, OMFP fluorogenic substrate. inhibition, % at 20 µM. 360,000 compounds, 0.25% hits. AID 588621, 2011;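 active = inhibition at 20 µM, scaled per plate between control wells, above about 37%, limit read from the data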;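 note: 0% = DMSO with enzyme and substrate and 100% = substrate only without enzyme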
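medium = Bis-Tris buffer pH 6.0, 2.5 mM DTT, 0.005% Tween 20 | test system = STEP (striatal-enriched tyrosine phosphatase) enzyme, cell-free | measure = normalized % inhibition | compound dosing = 20 µM, 1% DMSO | also added = 25 µM OMFP | schedule = reaction 20 min, ambient temperature | measured by = fluorescence read at 480 nm ex / 540 nm em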
SUMO1-SIM PPI: modulators of SUMO1 protein-protein interactions, primary screen, biochemical, uHTS; SUMO1 binding to a labelled peptide, TR-FRET, 1 h; inhibition, % at 20 µM; 360,000 compounds, 0.33% hits; in the data active = inhibition above about 37%
Target sequence (P63165 whole entry, looked up): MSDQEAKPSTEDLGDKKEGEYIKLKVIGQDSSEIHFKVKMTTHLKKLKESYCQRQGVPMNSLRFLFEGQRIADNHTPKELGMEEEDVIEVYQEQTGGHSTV
DNMT1 block: human DNMT1 methyltransferase inhibitors, primary screen, biochemical, molecular beacon, fluorescence, HinP1I cleavage, uHTS. DNA (cytosine-5)-methyltransferase 1 (Homo sapiens), P26358. AID 588458, 2011. inhibition (reported as % activation of signal), % at 10 µM. 360,000 compounds, 0.83% hits; in the data active = inhibition above about 50%
Scp-1 inhibitor: Scp-1 phosphatase inhibitors, primary screen, biochemical, colorimetric, uHTS; 340,000 compounds, 0.88% hits; inhibition, % at 20 µM; Recombinant Scp1, phosphopeptide, malachite green phosphate absorbance;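 active = inhibition above about 50% at 20 µM, limit read from the data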;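 note: plate controls were DMSO wells with enzyme for no effect and wells lacking enzyme for full effect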
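Times: enzyme reaction 45 min at room temperature, colour 5 min, stabilisation 30 min. Material: SCP-1 catalytic fragment, aa 76-261. Medium: Acidic Tris acetate buffer with magnesium and detergent. Signal: colorimetric free-phosphate detection, absorbance 630 nm. Read-out basis: % inhibition of SCP-1 phosphate liberation. Reagent: Phosphorylated 17-residue peptide substrate.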
LMPTP inh: LMPTP phosphatase inhibitors, primary screen, biochemical, fluorescence intensity, uHTS | AID 651560, 2012 | recombinant LMPTP-A, OMFP fluorogenic substrate | 360,000 compounds, 0.22% hits | inhibition, % at 20 µM;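 active = compounds that cut the enzyme signal by at least half of the control window in the single-dose screen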;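 note: plate controls were DMSO wells with enzyme plus substrate for no effect and substrate without enzyme for full effect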
Target sequence (P24666 whole entry, looked up): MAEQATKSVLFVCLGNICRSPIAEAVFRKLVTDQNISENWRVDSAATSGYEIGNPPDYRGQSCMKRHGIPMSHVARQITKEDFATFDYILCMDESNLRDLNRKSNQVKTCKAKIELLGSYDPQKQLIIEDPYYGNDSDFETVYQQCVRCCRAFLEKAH
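Assay system: LMPTP-A, protein tyrosine phosphatase of low molecular weight / Medium: pH 6.0 Bis-Tris buffer with DTT and Triton X-100 / Schedule: 50 min enzyme reaction at room temperature, protected from light / Measured by: endpoint fluorescence intensity from OMFP dephosphorylation / Read-out basis: % inhibition relative to no-enzyme and uninhibited control wells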
Rpn11 block: Rpn11 (PSMD14) deubiquitinase inhibitors, primary screen, biochemical, fluorescence polarization, uHTS; human 26S proteasome, Ub4-pepOG fluorescence polarization; 20S core pre-blocked with epoxomicin; 360,000 compounds, 0.59% hits; inhibition, % at 20 µM;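 active = inhibition at 20 µM, scaled to each plate's controls, above about 33%, limit read from the data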
Target sequence (O00487 whole entry, looked up): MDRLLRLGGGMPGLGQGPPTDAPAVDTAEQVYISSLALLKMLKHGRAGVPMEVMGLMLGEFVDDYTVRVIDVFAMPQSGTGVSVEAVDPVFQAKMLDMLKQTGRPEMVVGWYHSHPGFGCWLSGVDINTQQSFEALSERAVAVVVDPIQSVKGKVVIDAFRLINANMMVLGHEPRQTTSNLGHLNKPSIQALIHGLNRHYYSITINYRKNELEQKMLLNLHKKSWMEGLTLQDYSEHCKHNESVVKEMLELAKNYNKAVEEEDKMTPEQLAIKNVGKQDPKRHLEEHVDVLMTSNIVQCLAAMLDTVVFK
DNMT1 inh conf: DNMT1 methyltransferase inhibitor retest, confirmation, biochemical, molecular beacon, fluorescence, single concentration; 2,300 compounds, 8% hits; inhibition, % at 10 µM; AID 602385, 2012; DNMT1 molecular beacon HinP1I cleavage; shares compounds with DNMT1 block;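 active = average inhibition of at least 30% in the single-concentration confirmation test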
Beacon interf: beacon fluorescence artifact counter-screen. shares compounds with DNMT1 block. 2,300 compounds, 1% hits. DNMT1 molecular beacon spectral interference counterscreen, fluorescence 485/520. activation (fluorescence interference), % at 10 µM;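 active = activation of at least 30% at 10 µM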;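 note: DNMT1 catalytic domain with a HinP1I cleavage step and a FAM/dabcyl DNA beacon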
* marks the source's active call; other numbers are inactive results. Sampled rows, rich in hits. Any-hit rate of the full collection: about 2.3%.

Results for O=P(Nc1ccccc1)(Nc1ccccc1)Oc1cccc(Cl)c1 ?
STEP inh: -4; SUMO1-SIM PPI: -3; DNMT1 block: -5; Scp-1 inhibitor: -11; LMPTP inh: 0; Rpn11 block: -5

What do the screens show for `COC(=O)c1c(N)n(Cc2ccc(OC)cc2)c2nc3ccccc3nc12`?
STEP inh: -2; SUMO1-SIM PPI: 31; DNMT1 block: 70*; Scp-1 inhibitor: -2; LMPTP inh: 6; Rpn11 block: 5; DNMT1 inh conf: 1; Beacon interf: 0

Results for O=C(O)Cn1cc(/C=C2\C(=O)NC(=O)N(c3ccc(Cl)cc3)C2=O)c2ccccc21 ?
STEP inh: 0; SUMO1-SIM PPI: 1; DNMT1 block: 67*; Scp-1 inhibitor: -11; LMPTP inh: 1; Rpn11 block: 10; DNMT1 inh conf: 5; Beacon interf: 3

Results for CC(C)OCCCNC(=O)c1c(N)n(Cc2cccs2)c2nc3ccccc3nc12 ?
STEP inh: 2; SUMO1-SIM PPI: 31; DNMT1 block: 32; Scp-1 inhibitor: 23; LMPTP inh: 4; Rpn11 block: 18

What do the screens show for `Clc1ccc(-c2nc3ccc(Cl)cn3c2CN2CCOCC2)cc1`?
STEP inh: 0; SUMO1-SIM PPI: 15; DNMT1 block: 73*; Scp-1 inhibitor: -3; LMPTP inh: 0; Rpn11 block: -4; DNMT1 inh conf: 2; Beacon interf: 5

Results for O=C(c1ccc(N2CC3CC(C2)c2cccc(=O)n2C3)c([N+](=O)[O-])c1)N1CCCC1 (stereo not given) ?
STEP inh: -1; SUMO1-SIM PPI: -15; DNMT1 block: 1; Scp-1 inhibitor: -5; LMPTP inh: 0; Rpn11 block: 1

What do the screens show for `COc1cc(CN2CCNCC2)cc(OC)c1OC`?
STEP inh: -2; SUMO1-SIM PPI: 7; DNMT1 block: 0; Scp-1 inhibitor: -2; LMPTP inh: -4; Rpn11 block: -7

How did O=C1NC(=O)N(Cc2ccc(F)cc2)C(=O)/C1=C\c1ccoc1 do in these assays?
STEP inh: 15; SUMO1-SIM PPI: 33; DNMT1 block: 88*; Scp-1 inhibitor: 64*; LMPTP inh: 11; DNMT1 inh conf: 3; Beacon interf: -1

What do the screens show for `COc1cccc2c1O[C@H]1C(=O)CC[C@H]3CN(C)CCC231` (stereo not given in full)?
STEP inh: 2; SUMO1-SIM PPI: 3; DNMT1 block: 7; Scp-1 inhibitor: -2; LMPTP inh: 0; Rpn11 block: -2

Results for COC(=O)C1=C(c2ccc(OC(F)(F)F)cc2)C[C@@H]2CC[C@H]1N2C(=O)NCCOc1ccccc1Cl ?
STEP inh: 3; SUMO1-SIM PPI: 2; DNMT1 block: 10; Scp-1 inhibitor: -18; LMPTP inh: 2; Rpn11 block: 2

Results for CCN(C(=O)COC(=O)Cc1ccccc1)c1c(N)n(Cc2ccccc2)c(=O)[nH]c1=O ?
STEP inh: -1; SUMO1-SIM PPI: -4; DNMT1 block: 86*; Scp-1 inhibitor: -8; LMPTP inh: 0; Rpn11 block: 1; DNMT1 inh conf: 4; Beacon interf: 3

How did CN(C)c1ccc(CCN2CCOCC2)cc1 do in these assays?
STEP inh: -1; SUMO1-SIM PPI: 3; DNMT1 block: 1; Scp-1 inhibitor: -3; LMPTP inh: 0; Rpn11 block: 6

Results for C[C@]12CC[C@@H](O)CC1=CCC1C2CC[C@@]2(C)C1CC[C@@H]2N (stereo not given in full) ?
STEP inh: -4; SUMO1-SIM PPI: -2; DNMT1 block: 81*; Scp-1 inhibitor: -5; LMPTP inh: -2; Rpn11 block: -3; DNMT1 inh conf: 1; Beacon interf: 2

Results for COCCOC(=O)c1c(N)n(Cc2ccco2)c2nc3ccccc3nc12 ?
STEP inh: 2; SUMO1-SIM PPI: 49*; DNMT1 block: 66*; Scp-1 inhibitor: -1; LMPTP inh: 2; Rpn11 block: -14; DNMT1 inh conf: 0; Beacon interf: 2

Results for CN(C)c1ccc(/C=C2\C(=O)NC(=O)N(Cc3ccc(F)cc3)C2=O)cc1 ?
STEP inh: -1; SUMO1-SIM PPI: 4; DNMT1 block: -7; Scp-1 inhibitor: -1; LMPTP inh: 0; Rpn11 block: 21

Results for COC1CC2C=C(C)C=CC=CC(=O)NC(c3ccccc3)CC=CCCC(O)CC(=O)C2=C1O (stereo not given) ?
STEP inh: 3; SUMO1-SIM PPI: 17; DNMT1 block: 41; LMPTP inh: -8; Rpn11 block: 6

Results for O=C(O)Cn1cc(C=C2C(=O)NC(=O)NC2=O)c2ccccc21 ?
STEP inh: 3; SUMO1-SIM PPI: -15; DNMT1 block: 5; Scp-1 inhibitor: 5; LMPTP inh: 0; Rpn11 block: -2

How did O=C1CC(N2CCC(n3c(=O)[nH]c4ccccc43)CC2)C(=O)N1c1ccc(F)cc1 (stereo not given) do in these assays?
STEP inh: 1; SUMO1-SIM PPI: 5; DNMT1 block: 61*; Scp-1 inhibitor: 6; LMPTP inh: 2; Rpn11 block: 6; DNMT1 inh conf: 0; Beacon interf: 2

How did Nc1c(C(=O)OCC2CCCO2)c2nc3ccccc3nc2n1Cc1cccs1 (stereo not given) do in these assays?
STEP inh: -1; SUMO1-SIM PPI: 34; DNMT1 block: 73*; Scp-1 inhibitor: 6; LMPTP inh: 6; Rpn11 block: 8; DNMT1 inh conf: 0; Beacon interf: 2

From PubChem BioAssay
